PubChem BioAssay
Records with an inconclusive call do not appear.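 Rule for the calls, unless noted: active = cell viability at or below a set limit in both duplicate runs, the limit being the all-compound median minus 4 SD (cut at about 23% in these data, passing the limit was not always enough); inconclusive = no clear call, values can overlap the other calls; inactive = the rest.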

Columns and labels:
[1] = S. cerevisiae growth inhibition in permissive medium (OD615), pilot counter-assay for S. cerevisiae lifespan shortening project, permissive growth control (AID 705;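 active = growth inhibition above 25% in both replicates, a cutoff set 3 SD above the mean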); settings: OD615, 24 h, at 10 µM, hits give high values
How it was run: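 Test system: Saccharomyces cerevisiae strain carrying genetically modified DeaD replicative-lifespan system; buffer or medium: SC raffinose/galactose permissive medium; dosing: one dose 10 µM, DMSO 0.25% final; times: 24 h exposure, 30 °C; measured by: OD at 615 nm; read-out basis: growth inhibition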

[2] = S. cerevisiae growth inhibition in restrictive medium, OD615, pilot screen, restrictive growth control, yeast lifespan reduction project (AID 706;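 active = growth inhibition above a set limit, 3 SD over mean compound inhibition, in both replicates, cut at about 43% in these data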;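 note: modified DeaD lifespan yeast strain shifted to restrictive glucose medium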); settings: OD615, 48 h, at 10 µM, hits give high values
How it was run: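 material = engineered S. cerevisiae DeaD strain | buffer or medium = glucose-based CSMM-D restrictive medium | dosing = one concentration, 10 µM final, 0.25% DMSO | schedule = 4 h pre-growth plus 48 h compound exposure, 30 °C | detection = OD615 absorbance reading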

[3] = doxorubicin toxicity protection in MRP-1 cells – H69AR cells, CellTiter-Glo, duplicate, MRP-1 activator project, pilot screen (AID 807;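 active = viability increase at or above a cutoff of the median across tested compounds plus 3 SD, cut at about 8.5% in these data, passing the limit was not always enough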;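 note: compound pretreatment 18-22 h then 72 h combined with doxorubicin; 0% = doxorubicin alone and 100% = vehicle without doxorubicin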); settings: H69AR viability with doxorubicin, CellTiter-Glo luminescence; at 10 µM; hits give high values
[4] = viability of HCT116 without oncogenic beta-catenin – human colon tumor cells, pilot screen (AID 823); settings: HCT116 beta-catenin knockout viability, CellTiter-Glo, 60 h; at 10 µM; hits give low values;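 note: 0% = wells killed by 20 µM Hyamine and 100% = untreated DMSO cell wells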
[5] = viability of PTEN-null HCT116 cells – cell-based, HCT116 clonal line, CellTiter-Glo, pilot screen (AID 824;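 active = viability at or below 27.92% in each of two runs, the all-compound median minus 4 SD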;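 note: 0% = 20 µM Hyamine control and 100% = vehicle cell control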); settings: HCT116 PTEN-deleted viability, 60 h, at 10 µM, hits give low values
[6] = RAM pathway blockade in budding yeast – dse1pr::URA3 reporter, 5-FOA selection, pilot screen (AID 869;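 active = inhibition over a set limit, the all-compound mean plus 3 SD, in both replicate runs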;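 note: 0% = DMSO wells with no growth and 100% = 10 µM 1-NA-PP1 with full growth; RAM network block rescues cells from 5-FOA so hits raise OD615 growth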); settings: S. cerevisiae dse1pr::URA3 5-FOA growth, OD615, 2 d; at 10 µM; hits give high values; strain carries analog-sensitive mutant Cbk1 kinase
[7] = RAM signaling pathway blockade in yeast – S. cerevisiae, Pdr1DBD-CYC8 efflux-inhibited sensitized strain, primary screen (AID 1298;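 active = RAM network inhibition above 8.4% in each of two replicates, 3 SD over the compound average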;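 note: 0% = DMSO untreated cells without growth and 100% = 10 µM 1-NA-PP1 full growth; higher means more yeast growth rescued from 5-FOA killing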); settings: S. cerevisiae cbk1-as DSE1-URA3 strain, 5-FOA growth OD615, 2 d; at 50 µM; hits give high values

Cc1cc(C)c(S(=O)(=O)N2CCN(C)CC2)c(C)c1
inactive: growth inhibition [1] -9.57% | growth inhibition [2] -13.9% | viability increase [3] 1.1% | viability [4] 101% | viability [5] 101% | inhibition [6] 0.885% | RAM network inhibition [7] 1.78%

O=C1NC(c2ccco2)Nc2sc3c(c21)CCN(Cc1ccccc1)C3 (configuration not stated)
inactive: growth inhibition [1] 4.68% | growth inhibition [2] 17.8% | viability increase [3] -3.01% | viability [4] 103% | viability [5] 94% | inhibition [6] 1.84% | RAM network inhibition [7] 3.69%

O=S(=O)(NCc1ccc2c(c1)OCO2)c1cnc[nH]1
inactive: growth inhibition [1] -5.07% | growth inhibition [2] 0.305% | viability increase [3] 1.17% | viability [4] 107% | viability [5] 106% | inhibition [6] 0.885% | RAM network inhibition [7] 0.72%

CCCCCn1c(CNC(C)=O)nc2ccccc21
inactive: growth inhibition [1] -11.1% | growth inhibition [2] -13.2% | viability increase [3] 0.03% | viability [4] 93.5% | viability [5] 97.7% | inhibition [6] 0.54% | RAM network inhibition [7] 7.59%

C=CCn1cc(C(=O)NCc2cccnc2)c(=O)c2cc(S(=O)(=O)N(CC)CC)ccc21
inactive: growth inhibition [1] -7.53% | growth inhibition [2] -8.9% | viability increase [3] -3.95% | viability [4] 103% | viability [5] 97% | inhibition [6] 1.33% | RAM network inhibition [7] 0.51%

Cc1sc2nc(SCC(=O)NCc3ccco3)n(C)c(=O)c2c1C
inactive: growth inhibition [1] -4.25% | growth inhibition [2] -12.5% | viability increase [3] -4.96% | viability [4] 105% | viability [5] 94.3% | inhibition [6] 2.1% | RAM network inhibition [7] 3.82%

Cc1cc(C)c2c3c(c(-c4ccccc4)n2n1)c(=O)n(C)c(=O)n3C
inactive: growth inhibition [1] -9.68% | growth inhibition [2] -1.79% | viability increase [3] -1.8% | viability [4] 101% | viability [5] 94% | inhibition [6] 2.26% | RAM network inhibition [7] 5.77%

CCOC(=O)c1c(N)sc(C(N)=O)c1C
inactive: growth inhibition [1] -17.3% | growth inhibition [2] -8.77% | viability increase [3] -1.19% | viability [4] 95.3% | viability [5] 97.3% | inhibition [6] 1.25% | RAM network inhibition [7] 0.78%

CC(C)c1cc(N2CCN(C(=O)c3ccco3)CC2)n2c(nc3ccccc32)c1C#N
inactive: growth inhibition [1] -3.91% | growth inhibition [2] 0.12% | viability increase [3] -5.67% | viability [4] 94.1% | viability [5] 91.6% | inhibition [6] 2.04% | RAM network inhibition [7] 3.57%

Cn1c(NCc2ccccc2Cl)nc2ccccc21
inactive: growth inhibition [1] -5.4% | growth inhibition [2] -11.6% | viability increase [3] 0.98% | viability [4] 97.5% | viability [5] 92.8% | inhibition [6] 0.3% | RAM network inhibition [7] 1.78%

CC(=O)Nc1nnc(SCC(=O)NC(C)(C)C)s1
inactive: growth inhibition [1] -6.89% | growth inhibition [2] 1.67% | viability increase [3] -0.33% | viability [4] 94.8% | viability [5] 98.8% | inhibition [6] 1.88% | RAM network inhibition [7] 0.36%

CC1CCCCN1C(=O)CSCC(=O)Nc1nc(-c2cccs2)cs1 (configuration not stated)
inactive: growth inhibition [1] 2.07% | growth inhibition [2] -3.92% | viability increase [3] -4.62% | viability [4] 99.2% | viability [5] 94.6% | inhibition [6] 0.505% | RAM network inhibition [7] 1.69%

C=CCn1c(-c2ccco2)n[nH]c1=S
inactive: growth inhibition [1] 2.98% | growth inhibition [2] -4.35% | viability increase [3] -1.3% | viability [4] 110% | viability [5] 97.6% | inhibition [6] 1.58% | RAM network inhibition [7] 2.89%

O=S(=O)(NCc1cccnc1)c1ccc(Cl)c(Cl)c1
inactive: growth inhibition [1] -0.945% | growth inhibition [2] -19.6% | viability increase [3] -0.3% | viability [4] 98.9% | viability [5] 93.8% | inhibition [6] 0.75% | RAM network inhibition [7] 4.18%

O=C(Nc1ccc(N2CCN(C(=O)c3ccccc3)CC2)c(Cl)c1)c1ccco1
inactive: growth inhibition [1] 4.29% | growth inhibition [2] 14.1% | viability increase [3] -3.69% | viability [4] 67% | viability [5] 75.9% | inhibition [6] 3.31% | RAM network inhibition [7] 5.57%

CC(=O)c1cccc(NC(=O)c2c(F)c(F)c(F)c(F)c2F)c1
inactive: growth inhibition [1] -4.19% | growth inhibition [2] 6.79% | viability increase [3] -7.13% | viability [4] 95% | viability [5] 88.4% | inhibition [6] 1.01% | RAM network inhibition [7] -0.87%

CCC(=O)Nc1c(C)cc(C)cc1Cl
inactive: growth inhibition [1] -12.5% | growth inhibition [2] -10.9% | viability increase [3] -0.97% | viability [4] 92.7% | viability [5] 96.4% | inhibition [6] 1.44% | RAM network inhibition [7] 0.83%

CCCOc1ccc(NC(=O)c2c(-c3ccccc3)noc2C)cc1
inactive: growth inhibition [1] -3.83% | growth inhibition [2] -7.54% | viability increase [3] -1.84% | viability [4] 103% | viability [5] 90.5% | inhibition [6] 1.34% | RAM network inhibition [7] 2.96%

CCOC(=O)c1c(NC(=O)c2ccco2)sc2c1CCCC2
inactive: growth inhibition [1] -15.7% | growth inhibition [2] -15.4% | viability increase [3] 1.84% | viability [4] 97.8% | viability [5] 101% | inhibition [6] 4.13% | RAM network inhibition [7] 1.41%

CCCNC(=O)Nc1cc(OCC)c(N2CCOCC2)cc1OCC
inactive: growth inhibition [1] -0.41% | growth inhibition [2] 6.55% | viability increase [3] -1.37% | viability [4] 99.6% | viability [5] 105% | inhibition [6] 1.57% | RAM network inhibition [7] 0.87%

O=C1CCC(=O)N1c1cccc(-c2nc3ccccc3o2)c1
inactive: growth inhibition [1] -7.93% | growth inhibition [2] -2.65% | viability increase [3] 0.42% | viability [4] 106% | viability [5] 105% | inhibition [6] -0.245% | RAM network inhibition [7] 4.59%

CCOc1ccc(NC(=O)CSc2nnc(Cc3cccn3C)n2-c2ccc(F)cc2)cc1
inactive: growth inhibition [1] 11.1% | growth inhibition [2] 19.2% | viability increase [3] -4.64% | viability [4] 95.7% | viability [5] 91% | inhibition [6] 1.56% | RAM network inhibition [7] 6.97%

OC(COc1cccc2ccccc12)CN1CCN(c2ccccn2)CC1 (configuration not stated)
inactive: growth inhibition [1] -5.36% | growth inhibition [2] 1.3% | viability increase [3] -2.34% | viability [4] 84.9% | viability [5] 81.7% | inhibition [6] 0.445% | RAM network inhibition [7] 2.59%

Cn1cc(SCC(=O)N2CCN(c3ccccc3)CC2)c2ccccc21
inactive: growth inhibition [1] -0.395% | growth inhibition [2] 11.5% | viability increase [3] -4.68% | viability [4] 91.3% | viability [5] 88.4% | inhibition [6] 1.52% | RAM network inhibition [7] 7.36%

COc1ccc(NC2=CC(=O)CC(C)(C)C2)cc1OC
inactive: growth inhibition [1] -5.52% | growth inhibition [2] -8.65% | viability increase [3] -3.58% | viability [4] 96.8% | viability [5] 89.2% | inhibition [6] 0.975% | RAM network inhibition [7] 0.37%

O=C(CSc1nc2c(cnn2-c2ccc(F)cc2)c(=O)[nH]1)N1CCCc2ccccc21
inactive: growth inhibition [1] -2.67% | growth inhibition [2] -5.17% | viability increase [3] -3.32% | viability [4] 87.2% | viability [5] 83% | inhibition [6] 1.2% | RAM network inhibition [7] 4.44%

CCOc1ccc(C(=O)c2nc3c(n2O)CCCC3)cc1
inactive: growth inhibition [1] -15% | growth inhibition [2] -7.18% | viability increase [3] 0.17% | viability [4] 91.1% | viability [5] 103% | inhibition [6] 1.41% | RAM network inhibition [7] -0.74%

C=CCn1c(=N)n(CC(O)COc2ccccc2OC)c2ccccc21 (configuration not stated)
inactive: growth inhibition [1] -4.97% | growth inhibition [2] 0.15% | viability increase [3] -4.19% | viability [4] 73.9% | viability [5] 77.4% | inhibition [6] 1.92% | RAM network inhibition [7] 1.07%

C=CCn1c(C(C)NC(=O)CCC)nc2ccccc21 (configuration not stated)
inactive: growth inhibition [1] 0.415% | growth inhibition [2] 7.8% | viability increase [3] -0.88% | viability [4] 104% | viability [5] 93.9% | inhibition [6] 1.11% | RAM network inhibition [7] -0.02%

O=C(c1coc2ccccc2c1=O)N1CCN(c2cccc(C(F)(F)F)c2)CC1
inactive: growth inhibition [1] -20% | growth inhibition [2] -32.1% | viability increase [3] 0.69% | viability [4] 99.8% | viability [5] 99.9% | inhibition [6] 1.23% | RAM network inhibition [7] 5.68%

CC1CCN(S(=O)(=O)N2CCC(C(=O)N3CCC(N(C)CC4CCCO4)CC3)CC2)CC1 (configuration not stated)
inactive: growth inhibition [1] -0.85% | growth inhibition [2] -5.09% | viability increase [3] -1.16% | viability [4] 90.6% | viability [5] 95.3% | inhibition [6] 2.09% | RAM network inhibition [7] 0.73%

Cc1ccc(C)c2[nH]c(=O)c(CCNC(=O)CC(C)C)cc12
inactive: growth inhibition [1] -2.83% | growth inhibition [2] -10.7% | viability increase [3] -1.74% | viability [4] 103% | viability [5] 108% | inhibition [6] 1.75% | RAM network inhibition [7] 8.88%

CC(=O)OCCn1c(=O)c2cc3c(=O)n(CCOC(C)=O)c(=O)c3cc2c1=O
inactive: growth inhibition [1] -7.22% | growth inhibition [2] -6.18% | viability increase [3] -0.09% | viability [4] 101% | viability [5] 98.3% | inhibition [6] 1.84% | RAM network inhibition [7] 1.25%

CCOC(=O)c1ccc(N2C(=O)c3n[nH]c(C)c3C2c2ccccn2)cc1 (configuration not stated)
inactive: growth inhibition [1] 0.375% | growth inhibition [2] 3.62% | viability increase [3] 0.57% | viability [4] 108% | viability [5] 114% | inhibition [6] 0.195% | RAM network inhibition [7] 3.09%

CCOC(=O)c1sc2nc3n(c(=O)c2c1C)CCCCC3
inactive: growth inhibition [1] -4.76% | growth inhibition [2] 5.75% | viability increase [3] 6.25% | viability [4] 87.5% | viability [5] 103% | inhibition [6] 0.475% | RAM network inhibition [7] 4.46%

Brc1cnc(N2CCCC2)nc1N1CCCCC1
inactive: growth inhibition [1] -5.12% | growth inhibition [2] 2.11% | viability increase [3] -2.63% | viability [4] 86.2% | viability [5] 84.4% | inhibition [6] 2.09% | RAM network inhibition [7] 0%
